Experimental data from ChEMBL document CHEMBL2157983 (Bioorg Med Chem Lett, 2011).

Tested on: Escherichia coli
Assay: Activity of Escherichia coli nitroreductase nfsB assessed as NADH oxidation per mg of protein
Conditions: not given
Procedure, shortened: (§1)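 Substrate activity reported as the initial velocity of NADH oxidation (nmol/min/mg) with either E. coli nfsB or T. brucei nitroreductase (TbNTR). The reaction was followed by the change in absorbance at 340 nm.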

| SMILES | Activity [nmol/min] |
| --- | --- |
| COc1cc([N+](=O)[O-])ccc1COP(N)(=O)N(CCCl)CCCl (stereo not drawn) | 6980 |
| C[C@@H](OP(N)(=O)N(CCCl)CCCl)c1ccc([N+](=O)[O-])cc1 (stereo partly drawn) | 1400 |
| COC(=O)c1cc(COP(N)(=O)N(CCCl)CCCl)ccc1[N+](=O)[O-] (stereo not drawn) | 167 |
| NP(=O)(OCc1ccccc1[N+](=O)[O-])N(CCCl)CCCl (stereo not drawn) | 256 |
| NC(=O)c1cc(COP(N)(=O)N(CCCl)CCCl)ccc1[N+](=O)[O-] (stereo not drawn) | 211 |
| COc1cc(COP(N)(=O)N(CCCl)CCCl)ccc1[N+](=O)[O-] (stereo not drawn) | 2440 |
| NP(=O)(OCc1ccc([N+](=O)[O-])cc1)N(CCCl)CCCl (stereo not drawn) | 1280 |
| C[C@H](OP(N)(=O)N(CCCl)CCCl)c1ccc([N+](=O)[O-])cc1 (stereo partly drawn) | 916 |
| NP(=O)(OCc1cccc([N+](=O)[O-])c1)N(CCCl)CCCl (stereo not drawn) | 683 |

Tested on: V79
Assay: Antiproliferative activity against Chinese hamster V79 cells assessed as reduction in cell number after 72 hrs
Format: cell-based
Conditions: Cricetulus griseus, V79, 72 h
Procedure, shortened: (§2)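 V79 cells carrying vector only served as the control line. The NTR+ line carried a bicistronic construct encoding E. coli nfsB with a puromycin selection marker. Cells were exposed to drug for 72 h. […] The ratio is IC50 in NTR− cells divided by IC50 in NTR+ cells.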

| SMILES | IC50 [µM] |
| --- | --- |
| COc1cc([N+](=O)[O-])ccc1COP(N)(=O)N(CCCl)CCCl (stereo not drawn) | 41 |
| C[C@@H](OP(N)(=O)N(CCCl)CCCl)c1ccc([N+](=O)[O-])cc1 (stereo partly drawn) | 57 |
| COC(=O)c1cc(COP(N)(=O)N(CCCl)CCCl)ccc1[N+](=O)[O-] (stereo not drawn) | 69 |
| NP(=O)(OCc1ccccc1[N+](=O)[O-])N(CCCl)CCCl (stereo not drawn) | > 100 |
| NC(=O)c1cc(COP(N)(=O)N(CCCl)CCCl)ccc1[N+](=O)[O-] (stereo not drawn) | > 100 |
| COc1cc(COP(N)(=O)N(CCCl)CCCl)ccc1[N+](=O)[O-] (stereo not drawn) | 48 |
| NP(=O)(OCc1ccc([N+](=O)[O-])cc1)N(CCCl)CCCl (stereo not drawn) | 59 |
| C[C@H](OP(N)(=O)N(CCCl)CCCl)c1ccc([N+](=O)[O-])cc1 (stereo partly drawn) | 65 |
| NP(=O)(OCc1cccc([N+](=O)[O-])c1)N(CCCl)CCCl (stereo not drawn) | > 100 |

Tested on: V79
Assay: Antiproliferative activity against Chinese hamster V79 cells transfected with Escherichia coli nitroreductase nfsB assessed as reduction in cell number after 72 hrs
Format: functional, cell-based
Conditions: Cricetulus griseus, V79, 72 h
Procedure, shortened: as §2

| SMILES | IC50 [µM] |
| --- | --- |
| COc1cc([N+](=O)[O-])ccc1COP(N)(=O)N(CCCl)CCCl (stereo not drawn) | 0.0005 |
| C[C@@H](OP(N)(=O)N(CCCl)CCCl)c1ccc([N+](=O)[O-])cc1 (stereo partly drawn) | 0.002 |
| COC(=O)c1cc(COP(N)(=O)N(CCCl)CCCl)ccc1[N+](=O)[O-] (stereo not drawn) | 0.1 |
| NP(=O)(OCc1ccccc1[N+](=O)[O-])N(CCCl)CCCl (stereo not drawn) | 0.18 |
| NC(=O)c1cc(COP(N)(=O)N(CCCl)CCCl)ccc1[N+](=O)[O-] (stereo not drawn) | 0.03 |
| COc1cc(COP(N)(=O)N(CCCl)CCCl)ccc1[N+](=O)[O-] (stereo not drawn) | 0.003 |
| NP(=O)(OCc1ccc([N+](=O)[O-])cc1)N(CCCl)CCCl (stereo not drawn) | 0.0008 |
| C[C@H](OP(N)(=O)N(CCCl)CCCl)c1ccc([N+](=O)[O-])cc1 (stereo partly drawn) | 0.002 |
| NP(=O)(OCc1cccc([N+](=O)[O-])c1)N(CCCl)CCCl (stereo not drawn) | 0.26 |

Tested on: V79
Assay: Ratio of IC50 for Chinese hamster V79 cells to IC50 for Chinese hamster V79 cells transfected with Escherichia coli nitroreductase nfsB
Parameters: species or system Cricetulus griseus
Conditions: not given
Procedure, shortened: as §2

| SMILES | Ratio IC50 |
| --- | --- |
| COc1cc([N+](=O)[O-])ccc1COP(N)(=O)N(CCCl)CCCl (stereo not drawn) | 82000 |
| C[C@@H](OP(N)(=O)N(CCCl)CCCl)c1ccc([N+](=O)[O-])cc1 (stereo partly drawn) | 28500 |
| COC(=O)c1cc(COP(N)(=O)N(CCCl)CCCl)ccc1[N+](=O)[O-] (stereo not drawn) | 690 |
| NP(=O)(OCc1ccccc1[N+](=O)[O-])N(CCCl)CCCl (stereo not drawn) | >556 |
| NC(=O)c1cc(COP(N)(=O)N(CCCl)CCCl)ccc1[N+](=O)[O-] (stereo not drawn) | >3330 |
| COc1cc(COP(N)(=O)N(CCCl)CCCl)ccc1[N+](=O)[O-] (stereo not drawn) | 16000 |
| NP(=O)(OCc1ccc([N+](=O)[O-])cc1)N(CCCl)CCCl (stereo not drawn) | 73750 |
| C[C@H](OP(N)(=O)N(CCCl)CCCl)c1ccc([N+](=O)[O-])cc1 (stereo partly drawn) | 32500 |
| NP(=O)(OCc1cccc([N+](=O)[O-])c1)N(CCCl)CCCl (stereo not drawn) | >385 |

Tested on: SK-OV-3
Assay: Antiproliferative activity against human SKOV3 cells after 18 hrs assessed as reduction in cell number
Format: functional, cell-based
Conditions: SK-OV-3, 18 h
Procedure, shortened: (§3)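 Untransfected parental SKOV3 cells were compared with SKOV3 cells expressing E. coli nfsB. Drug exposure lasted 18 h. […] The ratio is IC50 in NTR− cells divided by IC50 in NTR+ cells.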

| SMILES | IC50 [µM] |
| --- | --- |
| C[C@@H](OP(N)(=O)N(CCCl)CCCl)c1ccc([N+](=O)[O-])cc1 (stereo partly drawn) | > 1000 |
| COC(=O)c1cc(COP(N)(=O)N(CCCl)CCCl)ccc1[N+](=O)[O-] (stereo not drawn) | 435 |
| NP(=O)(OCc1ccccc1[N+](=O)[O-])N(CCCl)CCCl (stereo not drawn) | > 1000 |
| NC(=O)c1cc(COP(N)(=O)N(CCCl)CCCl)ccc1[N+](=O)[O-] (stereo not drawn) | > 1000 |
| COc1cc(COP(N)(=O)N(CCCl)CCCl)ccc1[N+](=O)[O-] (stereo not drawn) | 641 |
| NP(=O)(OCc1ccc([N+](=O)[O-])cc1)N(CCCl)CCCl (stereo not drawn) | 943 |
| C[C@H](OP(N)(=O)N(CCCl)CCCl)c1ccc([N+](=O)[O-])cc1 (stereo partly drawn) | > 1000 |
| NP(=O)(OCc1cccc([N+](=O)[O-])c1)N(CCCl)CCCl (stereo not drawn) | 947 |

Tested on: SK-OV-3
Assay: Antiproliferative activity against human SKOV3 cells transfected with Escherichia coli nitroreductase nfsB assessed as reduction in cell number after 18 hrs
Format: functional, cell-based
Conditions: SK-OV-3, 18 h
Procedure, shortened: as §3

| SMILES | IC50 [µM] |
| --- | --- |
| C[C@@H](OP(N)(=O)N(CCCl)CCCl)c1ccc([N+](=O)[O-])cc1 (stereo partly drawn) | 0.28 |
| COC(=O)c1cc(COP(N)(=O)N(CCCl)CCCl)ccc1[N+](=O)[O-] (stereo not drawn) | 0.43 |
| NP(=O)(OCc1ccccc1[N+](=O)[O-])N(CCCl)CCCl (stereo not drawn) | 5.23 |
| NC(=O)c1cc(COP(N)(=O)N(CCCl)CCCl)ccc1[N+](=O)[O-] (stereo not drawn) | 6.75 |
| COc1cc(COP(N)(=O)N(CCCl)CCCl)ccc1[N+](=O)[O-] (stereo not drawn) | 0.44 |
| NP(=O)(OCc1ccc([N+](=O)[O-])cc1)N(CCCl)CCCl (stereo not drawn) | 0.099 |
| C[C@H](OP(N)(=O)N(CCCl)CCCl)c1ccc([N+](=O)[O-])cc1 (stereo partly drawn) | 0.49 |
| NP(=O)(OCc1cccc([N+](=O)[O-])c1)N(CCCl)CCCl (stereo not drawn) | 55 |

Tested on: SK-OV-3
Assay: Ratio of IC50 for human SKOV3 cells to IC50 for human SKOV3 cells transfected with Escherichia coli nitroreductase nfsB
Format: functional
Conditions: not given
Procedure, shortened: as §3

| SMILES | Ratio IC50 |
| --- | --- |
| C[C@@H](OP(N)(=O)N(CCCl)CCCl)c1ccc([N+](=O)[O-])cc1 (stereo partly drawn) | >3500 |
| COC(=O)c1cc(COP(N)(=O)N(CCCl)CCCl)ccc1[N+](=O)[O-] (stereo not drawn) | 1000 |
| NP(=O)(OCc1ccccc1[N+](=O)[O-])N(CCCl)CCCl (stereo not drawn) | >190 |
| NC(=O)c1cc(COP(N)(=O)N(CCCl)CCCl)ccc1[N+](=O)[O-] (stereo not drawn) | >150 |
| COc1cc(COP(N)(=O)N(CCCl)CCCl)ccc1[N+](=O)[O-] (stereo not drawn) | 1460 |
| NP(=O)(OCc1ccc([N+](=O)[O-])cc1)N(CCCl)CCCl (stereo not drawn) | 9520 |
| C[C@H](OP(N)(=O)N(CCCl)CCCl)c1ccc([N+](=O)[O-])cc1 (stereo partly drawn) | >2000 |
| NP(=O)(OCc1cccc([N+](=O)[O-])c1)N(CCCl)CCCl (stereo not drawn) | 17 |

Tested on: Trypanosoma brucei
Assay: Activity of Trypanosoma brucei NTR assessed as NADH oxidation per mg of protein
Conditions: not given
Procedure, shortened: as §1

| SMILES | Activity [nmol/min] |
| --- | --- |
| COc1cc([N+](=O)[O-])ccc1COP(N)(=O)N(CCCl)CCCl (stereo not drawn) | 239 |
| C[C@@H](OP(N)(=O)N(CCCl)CCCl)c1ccc([N+](=O)[O-])cc1 (stereo partly drawn) | 34 |
| NP(=O)(OCc1ccccc1[N+](=O)[O-])N(CCCl)CCCl (stereo not drawn) | 19 |
| COc1cc(COP(N)(=O)N(CCCl)CCCl)ccc1[N+](=O)[O-] (stereo not drawn) | 0 |
| NP(=O)(OCc1ccc([N+](=O)[O-])cc1)N(CCCl)CCCl (stereo not drawn) | 246 |
| C[C@H](OP(N)(=O)N(CCCl)CCCl)c1ccc([N+](=O)[O-])cc1 (stereo partly drawn) | 52 |
| NP(=O)(OCc1cccc([N+](=O)[O-])c1)N(CCCl)CCCl (stereo not drawn) | 369 |

Tested on: Trypanosoma brucei
Assay: Trypanocidal activity against of Trypanosoma brucei bloodstream trypomastigote forms assessed as inhibition of parasite growth
Format: functional, organism-based
Conditions: not given

| SMILES | IC50 [µM] |
| --- | --- |
| COc1cc([N+](=O)[O-])ccc1COP(N)(=O)N(CCCl)CCCl (stereo not drawn) | > 10 |
| C[C@@H](OP(N)(=O)N(CCCl)CCCl)c1ccc([N+](=O)[O-])cc1 (stereo partly drawn) | > 10 |
| NP(=O)(OCc1ccccc1[N+](=O)[O-])N(CCCl)CCCl (stereo not drawn) | > 10 |
| COc1cc(COP(N)(=O)N(CCCl)CCCl)ccc1[N+](=O)[O-] (stereo not drawn) | > 10 |
| NP(=O)(OCc1ccc([N+](=O)[O-])cc1)N(CCCl)CCCl (stereo not drawn) | > 10 |
| C[C@H](OP(N)(=O)N(CCCl)CCCl)c1ccc([N+](=O)[O-])cc1 (stereo partly drawn) | > 10 |
| NP(=O)(OCc1cccc([N+](=O)[O-])c1)N(CCCl)CCCl (stereo not drawn) | > 10 |

Tested on: Leishmania major
Assay: Trypanocidal activity against Leishmania major promastigote forms infected in sandfly gut assessed as inhibition of parasite growth
Format: functional, organism-based
Conditions: not given

| SMILES | IC50 [µM] |
| --- | --- |
| COc1cc([N+](=O)[O-])ccc1COP(N)(=O)N(CCCl)CCCl (stereo not drawn) | 15.6 |
| C[C@@H](OP(N)(=O)N(CCCl)CCCl)c1ccc([N+](=O)[O-])cc1 (stereo partly drawn) | > 30 |
| NP(=O)(OCc1ccccc1[N+](=O)[O-])N(CCCl)CCCl (stereo not drawn) | > 30 |
| COc1cc(COP(N)(=O)N(CCCl)CCCl)ccc1[N+](=O)[O-] (stereo not drawn) | > 30 |
| NP(=O)(OCc1ccc([N+](=O)[O-])cc1)N(CCCl)CCCl (stereo not drawn) | > 30 |
| C[C@H](OP(N)(=O)N(CCCl)CCCl)c1ccc([N+](=O)[O-])cc1 (stereo partly drawn) | > 30 |
| NP(=O)(OCc1cccc([N+](=O)[O-])c1)N(CCCl)CCCl (stereo not drawn) | > 30 |

Tested on: SK-OV-3
Assay: Antiproliferative activity against human SKOV3 cells with mixed population of 25% NTR(+) cells and 75% NTR(-) cells assessed as bystander effect by measuring mixed population of NTR(+) and NTR (-) cells to produce an IC50 midway on log scale between those in either NTR(+) or NTR(-) cells alone after 18 hrs
Format: functional
Conditions: not given
Procedure, shortened: (§4)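 Drug exposure lasted 18 h. BE50 is the percentage of NTR+ cells in the mix needed to give an IC50 at the log-scale (geometric) midpoint between the IC50s of pure NTR+ and pure NTR− cultures.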

| SMILES | Activity [%] |
| --- | --- |
| NP(=O)(OCc1ccc([N+](=O)[O-])cc1)N(CCCl)CCCl (stereo not drawn) | 5.6 |

Tested on: SK-OV-3
Assay: Antiproliferative activity against human SKOV3 cells with mixed population of 25% NTR(+) cells and 75% NTR(-) cells assessed as reduction in cell number after 18 hrs
Format: functional, cell-based
Conditions: SK-OV-3, 18 h
Procedure, shortened: as §4

| SMILES | IC50 [µM] |
| --- | --- |
| NP(=O)(OCc1ccc([N+](=O)[O-])cc1)N(CCCl)CCCl (stereo not drawn) | 0.98 |
